Mot1-301 SUMO: SUMOylation pathway inhibition by Mot1-301 growth rescue. growth rescue, % at 18.8 µM. S. cerevisiae Mot1-301 growth rescue, ATP luminescence, 38.5C; percent above DMSO median, 100 means doubled. hit rate 1% among 320,000;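 active = every valid replicate shows activation above 250% relative to neutral control wells; inactive = the rest, any valid replicate at or below 250%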;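 also: OY570 slx delta 5 strain wells were the positive control but not used for scaling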
Cl transport mod: modulators of human KCC2 chloride dependent transport. hit rate 2.2% among 190,000. KCC2 cells, thallium flux FluoZin-2 fluorescence. B-score of Tl+ flux slope (higher = more flux/activation; lower = inhibition) at 10 µM;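 active = thallium flux slope and its plate-corrected score both differing from the plate sample mean at a set confidence after two filtering rounds, in either direction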;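 also: slope of fluorescence scaled to starting intensity during 10 to 20 s after thallium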
Target sequence (Q9H2X9 whole entry, looked up): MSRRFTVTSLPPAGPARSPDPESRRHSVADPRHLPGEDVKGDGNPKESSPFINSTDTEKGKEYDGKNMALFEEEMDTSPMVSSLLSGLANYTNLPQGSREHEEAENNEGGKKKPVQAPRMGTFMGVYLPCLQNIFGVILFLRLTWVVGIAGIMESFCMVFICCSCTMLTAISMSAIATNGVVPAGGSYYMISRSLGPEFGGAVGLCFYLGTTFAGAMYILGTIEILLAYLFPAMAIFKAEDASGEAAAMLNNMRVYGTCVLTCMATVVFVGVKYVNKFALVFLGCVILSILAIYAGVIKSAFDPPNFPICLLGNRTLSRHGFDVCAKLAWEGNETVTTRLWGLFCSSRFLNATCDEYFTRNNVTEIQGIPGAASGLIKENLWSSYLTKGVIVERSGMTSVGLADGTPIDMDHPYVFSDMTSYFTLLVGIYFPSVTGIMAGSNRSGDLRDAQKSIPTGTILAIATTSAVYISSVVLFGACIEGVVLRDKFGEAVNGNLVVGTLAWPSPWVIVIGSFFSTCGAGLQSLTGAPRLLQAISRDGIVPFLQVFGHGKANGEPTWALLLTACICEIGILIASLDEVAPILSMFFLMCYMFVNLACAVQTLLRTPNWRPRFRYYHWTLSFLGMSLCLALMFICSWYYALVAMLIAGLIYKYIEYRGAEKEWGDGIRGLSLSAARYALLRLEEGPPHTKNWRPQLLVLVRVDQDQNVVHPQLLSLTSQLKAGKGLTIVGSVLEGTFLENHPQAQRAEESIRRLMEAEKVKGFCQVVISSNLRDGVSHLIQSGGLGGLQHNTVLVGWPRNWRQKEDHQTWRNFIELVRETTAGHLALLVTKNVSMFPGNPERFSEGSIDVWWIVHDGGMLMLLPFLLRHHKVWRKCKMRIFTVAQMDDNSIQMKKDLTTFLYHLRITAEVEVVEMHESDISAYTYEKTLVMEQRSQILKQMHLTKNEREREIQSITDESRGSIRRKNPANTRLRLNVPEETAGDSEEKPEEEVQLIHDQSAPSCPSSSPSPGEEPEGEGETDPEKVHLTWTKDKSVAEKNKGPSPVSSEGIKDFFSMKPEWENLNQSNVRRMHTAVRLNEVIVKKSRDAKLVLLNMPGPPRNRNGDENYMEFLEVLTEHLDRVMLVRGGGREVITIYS
KCNQ1 pot: human KCNQ1 channel potentiation or activation. AID 2648. hit rate 0.35% among 310,000. CHO-K1 KCNQ1, thallium flux FluxOR fluorescence; active compounds read high. B-score at 10 µM;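 active = fluorescence ratio B-score, a plate-corrected score, at least three library SD, with initial intensity B-score within 5 SD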
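Medium – assay buffer, equal DMSO in all wells · Material – CHO-K1 cell line with stable KCNQ1 potassium channel expression · Signal – kinetic FluxOR thallium fluorescence, 10-s 1-Hz baseline, 110-s post-stimulus read · Compound – single concentration per compound, DMSO matched to controls · Schedule – 37 °C overnight plating, 90-min dark dye load, 20-min compound pretreatment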
KCNQ1 inh: human KCNQ1 channel inhibition. P51787. CHO-K1 KCNQ1, FluxOR thallium flux fluorescence; active compounds read high. B-score at 10 µM. hit rate 1.3% among 310,000. AID 2642;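 active = compounds whose thallium flux B-score, printed positive for inhibition, exceeds three library SD while starting fluorescence stays within three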;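 also: channel opened by potassium depolarization with thallium stimulus after 20 min compound exposure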
AI-2 QS mod: Vibrio harveyi AI-2 quorum sensing modulation; Vibrio harveyi JMH597 AI-2 luminescence/OD600 ratio, 9 h; active compounds read low; strain lacks LuxN and CqsS sensors; 0 = neutral-control median; activity change, % at 7.5 µM; hit rate 0.4% among 300,000; AID 2094; in the data active = activity change below about -75%, passing the limit was not always enough; inconclusive = no clear call, values can overlap the other calls;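 also: luminescence divided by OD600 gain over 9 h not by final OD600 alone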
hERG rescue: shields human hERG channel from block by proarrhythmic agents | hit rate 0.51% among 310,000 | activation (rescue from dofetilide block), less the hit threshold, % at 10 µM | CHO-hERG, FluxOR thallium flux, dofetilide IC70 present;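 active = activation above the mean of controls blocked by dofetilide plus 5 SD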;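 also: thallium influx through hERG after potassium depolarization seen as dye fluorescence rise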
The depositor's hits bear a star; i = inactive; ? = inconclusive; . = no result given. An excerpt weighted towards active compounds, which were near 4.2% of everything screened.

SMILES	Mot1-301 SUMO	Cl transport mod	KCNQ1 pot	KCNQ1 inh	AI-2 QS mod	hERG rescue
O=C(COc1nncc2ccccc12)NCCC1=CCCCC1	-12.3	.	i	i	-76.9*	-8.4
Oc1ccccc1N=Nc1nc(-c2ccccc2)c(-c2ccccc2)[nH]1	120.1	-0.256	i	10*	-14.4	-18.6
COc1ccc(C(=O)NN/C(C)=C/C(=O)c2ccccc2)cc1	-7.4	.	i	i	48.0	9.1*
CCOc1ccc2[nH]c3c(NCCN(C)C)ncnc3c2c1	12.6	.	i	i	1.2	-2.8
COc1ccc(-c2nc(C#N)c(N3CCCCCC3)o2)cc1OC	347.6*	-1.59	i	i	12.7	-8.8
C=CCn1c(SCc2csc(-c3ccc(C)cc3)n2)nnc1-c1ccccc1OC	6.5	-2.38	i	6*	8.7	-19.6
O=C(CC(Nc1ccc(F)cc1)C(=O)OCC(=O)c1cccs1)c1ccccc1 (stereo not drawn)	18.2	-0.748	i	i	15.4	-8.1
COc1ccc(OC)c(NC(=O)CSc2ccc3nnc(-c4cccnc4)n3n2)c1	-13.8	0.0607	i	i	19.9	-7.5
Cc1ccc(C2=NNC(=O)C(c3ccc(Cl)cc3)C2)cc1 (stereo not drawn)	426.1	.	i	i	-83.9*	-1.7
Cc1ccc(OCC(=O)NCCNC(=O)c2ccco2)cc1	347.7*	.	i	i	32.8	-2.3
COc1ccccc1NC(=O)c1ccccc1NS(=O)(=O)c1cccs1	-13.2	-0.815	i	6*	6.0	-12.1
CC1CC(C)CN(c2ncc3c(n2)CC(c2ccccc2Cl)CC3=O)C1 (stereo not drawn)	-16.6	-0.329	i	i	1.0	-12.4
COC(=O)Cn1c2c(c3cc(C)ccc31)CCCC2NC(C)c1ccccc1 (stereo not drawn)	-16.8	1.37	i	i	-16.2	4.9*
C=CCN1C(=O)/C(=C/C=C2/N(CC)c3ccc(S(=O)(=O)N(C)C)cc3N2CC)SC1=S	-0.9	-0.0202	i	9*	20.5	-16.7
Nc1nc(-c2ccccn2)nc(N)c1Cc1ccc(Cl)cc1Cl	100.6	0.156	9*	i	62.1	-11.9
COC(=O)C(C)N(C(=O)c1cccc2ccccc12)c1c(C)cccc1C (stereo not drawn)	-3.9	-3.72*	i	i	18.4	-8.5
CCC(Sc1nc(-c2ccccc2)cc(=O)[nH]1)C(=O)O (stereo not drawn)	42.5	.	i	i	11.7	0.5
Cn1c(CNC(=O)C(Cc2ccccc2)NC(=O)c2ccccc2F)cc(=O)n(C)c1=O (stereo not drawn)	-8.0	.	i	i	5.5	-8.3
Clc1ccc(-c2ccn[nH]2)cc1	-12.1	1.41	i	i	21.1	-9.7
CCC(C)(C)NC(=O)CN(C(=O)CCC(=O)Nc1nccs1)c1ccc2c(c1)OCCO2	-0.4	.	i	i	.	-8.5
CC(C)(C)C1CCc2c(sc(NC(=O)C3CC=CCC3C(=O)O)c2C#N)C1 (stereo not drawn)	-2.0	0.796	i	i	5.1	13.7*
CCC(C)[C@H]1COCCS(=O)(=O)N1Cc1ccccc1 (stereo partly drawn)	-7.1	.	i	i	17.7	-4.0
CC[n+]1c(C=C2C=C(C)OC(C)=C2)sc2ccccc21	.	-0.092	i	10*	23.9	-31.2
Cc1cc(N)ccc1NC(=O)CN1CCCC1	110.9	.	i	i	2.7	-10.0
Cc1ccc(C(=O)CC(=O)COc2ccc(Cl)cc2C)cc1	-7.2	17.1*	7*	i	4.9	-3.3
SMILES	Mot1-301 SUMO	Cl transport mod	KCNQ1 pot	KCNQ1 inh	AI-2 QS mod	hERG rescue
CCCCCCCOC(=O)C[N+](C)(C)CCOC1CC2CCC1(C)C2(C)C (stereo not drawn)	.	1.44	i	13*	54.8	-25.2
CC(=O)N1CCN(S(=O)(=O)c2ccc(C)cc2)C1C(C)C (stereo not drawn)	56.5	0.407	i	i	10.5	-6.2
CC(C(=O)N1c2ccc(F)cc2CCC1C)N1C(=O)c2ccccc2C1=O (stereo not drawn)	262.2*	0.723	i	i	1.3	-0.2
CSc1ccccc1C(=O)NCCCn1ccnc1	-4.9	.	i	i	0.4	-1.8
CCOC(=O)c1cc2c(ccc3ccccc32)oc1=O	-6.3	-2.47	i	i	34.2	-5.7
CCCc1nnc(SCC(=O)O)n1CC	4.3	1.54	i	i	11.0	-7.7
CCC(C)(C)C1CCc2c(sc(NC(=O)c3ccccc3C(=O)O)c2C#N)C1 (stereo not drawn)	200.2	0.924	9*	i	28.0	15.1*
O=C(N/N=C/c1ccccn1)c1ccc(N/N=C/c2ccccn2)cc1	-0.1	-0.472	i	i	22.8	-23.4
O=C(Cc1ccccc1)NCC(=O)Nc1cccc(Cl)c1	39.5	.	i	i	23.9	-6.3
CCC(c1nnnn1CCOC)N(Cc1ccc(C)cc1)Cc1cc2cc(OC)ccc2[nH]c1=O (stereo not drawn)	9.8	-3.13*	i	i	17.3	-7.0
Cc1ccc2nc(-c3cccnc3)cc(C(=O)N3CCN(c4ccc([N+](=O)[O-])cc4)CC3)c2c1	-8.0	-0.835	i	i	7.0	-29.9
C=CCn1c(=O)c2c(nc3n2CCCN3CCc2ccc(OC)c(OC)c2)n(C)c1=O	-12.6	.	i	i	18.1	-7.8
CCCCOc1ccc(C(=O)N/N=C/c2ccc(OCCN3CCCCC3)c(OC)c2)cc1	3.0	-1.05	i	6*	5.2	-14.8
OCc1ccc2c(c1)c(-c1ccc3c(c1)OCCO3)c(-c1ccccc1)n2-c1ccccc1	4.4	.	.	.	.	.
CCCn1c(SCC(=O)Nc2nonc2C)nnc1-c1ccoc1C	12.7	0.0132	i	i	.	-6.3
CCOC(=O)Cc1csc(NC(=S)NC(=O)c2ccccc2C)n1	96.6	29*	16*	i	9.0	1.9
Cc1cc(C)c(C#N)c(SCC2COc3ccccc3O2)n1 (stereo not drawn)	-8.9	-1.93	i	i	2.2	-8.2
O=C(CSc1ncnc2sc3c(c12)CCCC3)c1ccccc1	84.1	2.82	i	i	9.8	-8.6
CCOc1ncccc1C(=O)N(CC)CC(=O)NCc1ccc(Cl)cc1	-12.2	.	i	i	5.2	-1.9
COCCOC(=O)C(C#N)c1nc2ccccc2nc1N1CCN(Cc2ccccc2)CC1 (stereo not drawn)	-0.7	-1.5	i	i	26.3	-13.3
O=C(N/N=C/c1ccc2cccc(OCc3ccccc3)c2n1)c1ccc(Br)cc1	-18.6	10.9*	i	i	9.3	11.4*
COc1ccc(N=Nc2nc(-c3ccccc3)c(-c3ccccc3)[nH]2)cc1	-3.8	-1.03	i	6*	35.2	-5.7
CCCn1nc(NC(=O)CC)c2cc3cccc(C)c3nc21	-2.4	.	i	i	25.9	-5.0
O=C(Nc1ccccc1)N1CCCC(c2nc(-c3ccc(F)cc3)no2)C1 (stereo not drawn)	-3.0	-1.74	i	i	14.7	-13.9

Source: PubChem (several laboratories)
